Experimental data from ChEMBL document CHEMBL1127484, “5-Aryl-3-(alkylthio)-4H-1,2,4-triazoles as selective antagonists of strychnine-induced convulsions and potential antispastic agents” (J Med Chem, 1994).
The source made the active and inactive calls.

Experiments:
[1] = test system: Mus musculus; assay: Effective dose required for antagonist activity against maximal electroshock induced seizures in mice when administered intraperitoneally; format: functional; details: ip
Method in brief: (§1)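 CD-1 male mice (18–26 g), groups of 5 or 10, housed individually, dosed ip in distilled H2O or H2O/Tween 80. Convulsant given 30 min later. Strychnine sulfate 2.7 mg/kg ip: protection = no tonic extension >15 min. MES 50 mA, 0.2 s, corneal: no tonic hind-limb extension. PTZ 60 mg/kg iv: no clonic seizures for 2 min. MPA 100 mg/kg iv: no seizures for 5 min. ED50 by quantal analysis from ≥4 doses, ≥10 mice each.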

[2] = test system: Mus musculus; assay: Effective dose required for antagonist activity against pentylenetetrazole-induced seizures in mice when administered intraperitoneally; format: functional; details: ip; method in brief: as §1
[3] = test system: Mus musculus; assay: Effective dose required for antagonist activity against strychnine induced seizures in mice when administered intraperitoneally; Range is 32-50; format: functional; details: ip; method in brief: as §1
[4] = test system: Mus musculus; assay: Effective dose required for antagonist activity against 3-mercaptopropionic-acid induced seizures in mice when administered intraperitoneally; format: functional; details: ip; method in brief: as §1
[5] = Dose encompassing the 50% lethal effect was recorded when administered intraperitoneally in mice; format: ADME, organism-based; details: mouse, in vivo, ip
Method in brief: (§2)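 Deaths were recorded over the 7 days after dosing. The estimated LD50 was taken as the dose range spanning 50% lethality.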

[6] = test system: Mus musculus; assay: Effective dose required for antagonist activity against maximal electroshock induced seizures in mice when administered intraperitoneally; Range is 50-100; format: functional; details: ip; method in brief: as §1
[7] = test system: Mus musculus; assay: Effective dose required for antagonist activity against pentylenetetrazole-induced seizures in mice when administered intraperitoneally; Range is 50-100; format: functional; details: ip; method in brief: as §1
[8] = test system: Mus musculus; assay: Effective dose required for antagonist activity against strychnine induced seizures in mice when administered intraperitoneally; format: functional; details: ip; method in brief: as §1
[9] = Dose encompassing the 50% lethal effect was recorded when administered intraperitoneally in mice; Range is 400-800; format: ADME, organism-based; details: mouse, in vivo, ip; method in brief: as §2
[10] = test system: Mus musculus; assay: Effective dose required for antagonist activity against 3-mercaptopropionic-acid-induced seizures in mice when administered intraperitoneally; Range is 50-100; format: functional; details: ip; method in brief: as §1
[11] = test system: Mus musculus; assay: Effective dose required for antagonist activity against pentylenetetrazole-induced seizures in mice when administered intraperitoneally; Range is 25-50; format: functional; details: ip; method in brief: as §1
[12] = target: T1, GABA-A receptor; anion channel (Rattus norvegicus) (UniProt O09028+P15431+P18506+P18508+P19969+P20236+P23574+P23576+P28471+P28473+P30191+P62813+P63079+P63138+Q91ZM7+Q9ES14); assay: In vitro displacement of [3H]flunitrazepam at GABA-A benzodiazepine site in rat cortical membranes at 100 uM (Inactive); format: cell membranes; details: Membrane
[13] = target: T1, GABA-A receptor; anion channel (Rattus norvegicus); assay: In vitro displacement of [35S]TBPS at GABA-A picrotoxin convulsant site in rat cortical membranes at 100 uM (Inactive); format: cell membranes; details: Membrane
[14] = target: T1, GABA-A receptor; anion channel (Rattus norvegicus); assay: In vitro displacement of [3H]muscimol from GABA-A receptor in rat cortical membranes at 100 uM (Inactive); format: cell membranes; details: Membrane
[15] = target: GABA B receptor (Rattus norvegicus) (UniProt Q9Z0U4+O88871); assay: In vitro displacement of [3H]baclofen at GABA-B receptor in rat cortical membranes at 100 uM (Inactive); format: cell membranes; details: Membrane
[16] = test system: Rattus norvegicus; assay: Effect of compound on […] function in spinal transected rats at 10 mg/Kg; format: functional
Method in brief: (§3)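 Spinal-transected rats, 5-10 weeks post-transection. Hind-limb activity recorded by transducer. Output integrated over the first 3 s after leg pull (stretch-evoked reflex function) and over the next 57 s (spontaneous hyperreflexia). Sessions were run before and after ip dosing. Test agent given as suspension in distilled H2O/1% Tween 80, or as solution in distilled H2O. Data expressed as % of control; paired t test or least-squared-means comparisons.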

[17] = test system: Rattus norvegicus; assay: Effect of compound on reflux function in spinal transected rats at 20 mg/Kg; format: functional; method in brief: as §3
[18] = test system: Rattus norvegicus; assay: Effect of compound on reflux function in spinal transected rats at 40 mg/Kg; format: functional; method in brief: as §3
[19] = test system: Rattus norvegicus; assay: Effect of compound on reflux function in spinal transected rats at 5 mg/Kg; format: functional; method in brief: as §3
[20] = test system: Rattus norvegicus; assay: Effect of compound on hyperreflexia in spinal transected rats at 10 mg/Kg; format: functional; method in brief: as §3
[21] = test system: Rattus norvegicus; assay: Effect of compound on hyperreflexia in spinal transected rats at 20 mg/Kg; format: functional; method in brief: as §3
[22] = target: Gamma-aminobutyric acid receptor subunit gamma-1 (Rattus norvegicus) (UniProt P23574); assay: Enhancement of 1 uM muscimol-stimulated 36Cl- uptake into rat cerebellar membrane; format: functional; details: Cerebellum
Gamma-aminobutyric acid receptor subunit gamma-1 (Rattus norvegicus), sequence (P23574 whole entry): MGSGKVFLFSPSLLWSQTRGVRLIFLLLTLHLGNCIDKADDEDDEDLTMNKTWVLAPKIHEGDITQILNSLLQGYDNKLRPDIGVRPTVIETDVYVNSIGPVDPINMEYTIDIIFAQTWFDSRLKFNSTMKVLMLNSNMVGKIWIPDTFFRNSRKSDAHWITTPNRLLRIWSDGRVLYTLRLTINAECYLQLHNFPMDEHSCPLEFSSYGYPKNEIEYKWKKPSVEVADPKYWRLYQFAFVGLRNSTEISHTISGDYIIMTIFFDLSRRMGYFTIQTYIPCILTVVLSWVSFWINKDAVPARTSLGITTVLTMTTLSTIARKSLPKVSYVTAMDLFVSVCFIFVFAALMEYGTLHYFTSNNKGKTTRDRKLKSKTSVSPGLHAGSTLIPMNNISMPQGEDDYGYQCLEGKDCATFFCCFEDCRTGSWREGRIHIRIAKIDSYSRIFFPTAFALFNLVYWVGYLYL
Method in brief: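 Rat cerebellar membrane vesicles (adult male Sprague-Dawley) in HEPES/Tris buffer, pH 7.5. Preincubated on ice for 15 min with vehicle (0.2% DMSO) or 10 μM compound, then 5 min at 34 °C. 36Cl uptake run for 3 s with 1 μM muscimol and stopped by ice-cold 100 μM picrotoxin buffer plus filtration. Muscimol-stimulated uptake = uptake minus uptake without muscimol, in nmol/mg protein/3 s. Mean ± SEM, n = 3; Student's t test.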

[23] = test system: Rattus norvegicus; assay: Effect of compound on hyperreflexia in spinal transected rats at 40 mg/Kg; format: functional; method in brief: as §3

With Cn1c(-c2cccs2)nnc1[S+](C)[O-] (stereo unspecified) the ED50 [1] was greater than 200 mg/kg, the ED50 [2] was greater than 200 mg/kg and the ED50 [3] was 50 mg/kg. The ED50 [4] was greater than 200 mg/kg and the LD50 [5] was greater than 800 mg/kg.

Cn1nc(-c2ccccc2)nc1[S+](C)[O-] (stereo unspecified) gave an ED50 [6] of 100 mg/kg, an ED50 [7] of 100 mg/kg and an ED50 [8] greater than 200 mg/kg. The ED50 [4] was greater than 200 mg/kg and the LD50 [9] was 800 mg/kg.

Work on CCn1c(SC)nnc1-c1ccc(Cl)cc1 yielded an ED50 [10] of 100 mg/kg, an ED50 [1] greater than 50 mg/kg and an ED50 [11] of 50 mg/kg. The ED50 [8] was 26.7 mg/kg and the LD50 [5] was greater than 800 mg/kg.

For Cn1c(-c2ccccc2)nnc1S(C)(=O)=O, the Displacement [12] was “inactive”, the Displacement [13] was “inactive” and the Displacement [14] was “inactive”. The Displacement [15] was “inactive”, the ED50 [1] was greater than 200 mg/kg and the ED50 [2] was 55 mg/kg. For the same compound, the ED50 [4] was greater than 200 mg/kg, the LD50 [5] was greater than 800 mg/kg and the Control [16] was 116%. It also gave a Control [17] of 114%, a Control [18] of 87% and a Control [19] of 101%. The Control [20] was 46%, the Control [21] was 78% and the Uptake (nM 3s-1 (mg of protein)-1) [22] was 3.82. For the same compound, the Control [23] was 43%.
